# Measurements taken from ChEMBL document CHEMBL3259517, “Synthesis and evaluation of phosphorus containing, specific CDK9/CycT1 inhibitors” (J Med Chem, 2014).
# The source made the active and inactive calls. The rule behind the calls is not given here.
# Legend:
# CDK9/cyclin T1 [1] = target: T1, CDK9/cyclin T1 (Homo sapiens, UniProt P50750); assay: Inhibition of CDK9/CycT1 (unknown origin) expressed in HEK293 cells using GST-CTDII as substrate
# CDK9/cyclin T1 [2] = target: T1, CDK9/cyclin T1; assay: Inhibition of CDK9/CycT1 (unknown origin) using TAMRA-Rbtide and ATP as substrate after 1 hr; type: protein-complex assay
# [3] = target: T2, CDK9/cyclin T1 (Homo sapiens) (UniProt O60563+P50750); assay: Inhibition of CDK9/CycT1 (unknown origin) using TAMRA-Rbtide and ATP as substrate at 1 uM after 1 hr; type: protein-complex assay
# [4] = target: Cyclin-dependent kinase 4/cyclin D1 (Homo sapiens) (UniProt P11802+P24385); assay: Inhibition of CDK4/CycD1 (unknown origin) using FAM labeled peptide as substrate at 1 uM by IMAP FAM FP assay; type: protein-complex assay
# How it was run: (§1)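 Run by contract partners as an IMAP fluorescence polarization assay. […] Enzyme amount was set to give 50% substrate turnover. Compounds were added in DMSO, IMAP binding solution added after the kinase step, then FP read.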
# [5] = target: Cyclin-dependent kinase 2/cyclin E1 (Homo sapiens) (UniProt P24864+P24941); assay: Inhibition of CDK2/CycE (unknown origin) using FAM labeled peptide as substrate at 1 uM by IMAP FAM FP assay; type: protein-complex assay; how it was run: as §1
# [6] = Cytotoxicity against human MT4 cells assessed as cell viability at 2500 nM after 7 days by MTT assay relative to control; type: cell-based; settings: read-out: Activity
# How it was run: (§2)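 MT4 cells (2−3 × 10⁴/well) in RPMI1640 with 10% FCS, penicillin and streptomycin, exposed to compound at 2500 or 1250 nM for 7 days at 37 °C, 5% CO2. MTT added for 4 h, supernatant removed, formazan dissolved in DMSO, absorbance read at 540 nm. Viability expressed relative to untreated cells (100%).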
# [7] = system: Human immunodeficiency virus 1; assay: Antiviral activity against HIV1 HTLV-3B infected in human MT4 cells assessed as inhibition of virus proliferation by measuring host cell viability at 1250 nM relative to control; type: functional
# How it was run: (§3)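 HIV-1 HTLV-IIIB (3400 TCID50/mL per well; titre set by virus yield assay) infected MT4 cells, 2−3 × 10⁴/well in RPMI1640 with 10% FCS, penicillin and streptomycin, cultured as for the 7-day viability assay (37 °C, 5% CO2). Test compounds were at 1250 nM and AZT control at 25 nM. Read-out was MTT (4 h, DMSO, A540), given relative to infected untreated cells (100%).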
# [8] = target: Interleukin-1 receptor-associated kinase 3 (Homo sapiens) (UniProt Q9Y616); assay: Binding to IRAK3 (unknown origin) at 1 uM
# [9] = Cytotoxicity against human MT4 cells assessed as cell viability at 1250 nM after 7 days by MTT assay relative to control; type: cell-based; settings: read-out: Activity; how it was run: as §2
# [10] = target: Tyrosine-protein kinase JAK3 (Homo sapiens) (UniProt P52333); assay: Inhibition of JAK3 (unknown origin) at 1 uM
# [11] = target: Tyrosine-protein kinase receptor UFO (Homo sapiens) (UniProt P30530); assay: Inhibition of AXL (unknown origin) at 1 uM
# [12] = target: Serine/threonine-protein kinase PAK 1 (Homo sapiens) (UniProt Q13153); assay: Inhibition of PAK1 (unknown origin) at 1 uM
# [13] = target: Tyrosine-protein kinase SYK (Homo sapiens) (UniProt P43405); assay: Inhibition of SYK (unknown origin) at 1 uM
# [14] = target: Mast/stem cell growth factor receptor Kit (Homo sapiens) (UniProt P10721); assay: Inhibition of cKIT (unknown origin) at 1 uM
# [15] = target: Platelet-derived growth factor receptor beta (Homo sapiens) (UniProt P09619); assay: Inhibition of PDGFRb (unknown origin) at 1 uM
# [16] = target: Hepatocyte growth factor receptor (Homo sapiens) (UniProt P08581); assay: Inhibition of cMET (unknown origin) at 1 uM
# [17] = target: Serine/threonine-protein kinase Chk1 (Homo sapiens) (UniProt O14757); assay: Inhibition of CHK1 (unknown origin) at 1 uM
# [18] = target: Protein kinase C alpha type (Homo sapiens) (UniProt P17252); assay: Inhibition of PKCalpha (unknown origin) at 1 uM
# [19] = target: Inhibitor of nuclear factor kappa-B kinase subunit beta (Homo sapiens) (UniProt O14920); assay: Inhibition of IKKbeta (unknown origin) at 1 uM
# [20] = target: Serine/threonine-protein kinase PAK 4 (Homo sapiens) (UniProt O96013); assay: Inhibition of PAK4 (unknown origin) at 1 uM
# [21] = target: Tyrosine-protein kinase CSK (Homo sapiens) (UniProt P41240); assay: Inhibition of CSK (unknown origin) at 1 uM
# [22] = target: Fibroblast growth factor receptor 3 (Homo sapiens) (UniProt P22607); assay: Inhibition of FGFR3 (unknown origin) at 1 uM
# [23] = target: Epithelial discoidin domain-containing receptor 1 (Homo sapiens) (UniProt Q08345); assay: Inhibition of DDR1 (unknown origin) at 1 uM
# [24] = target: Serine/threonine-protein kinase pim-1 (Homo sapiens) (UniProt P11309); assay: Inhibition of PIM1 (unknown origin) at 1 uM
# [25] = target: Rho-associated protein kinase 2 (Homo sapiens) (UniProt O75116); assay: Inhibition of ROCK2 (unknown origin) at 1 uM
# [26] = target: Angiopoietin-1 receptor (Homo sapiens) (UniProt Q02763); assay: Inhibition of TIE2 (unknown origin) at 1 uM
# [27] = target: Receptor-type tyrosine-protein kinase FLT3 (Homo sapiens) (UniProt P36888); assay: Inhibition of FLT3 (unknown origin) at 1 uM
# [28] = target: T2, CDK9/cyclin T1 (Homo sapiens); assay: Competitive inhibition of CDK9/CycT1 (unknown origin) using ATP as substrate; type: protein-complex assay
# How it was run: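 Kinase inhibition measured with inhibitor held constant at 260 nM across five ATP concentrations, printed as 1.33, 4, 12 (K_mATP), 36 and 108 […]. Ki taken from measured IC50 via the Cheng−Prusoff equation, with the IC50/Ki ratio compared across ATP levels.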
# [29] = target: Interleukin-1 receptor-associated kinase 4 (Homo sapiens) (UniProt Q9NWZ3); assay: Inhibition of IRAK4 (unknown origin) at 1 uM
# [30] = target: RAC-alpha serine/threonine-protein kinase (Homo sapiens) (UniProt P31749); assay: Inhibition of AKT1 (unknown origin) at 1 uM
# [31] = target: Tyrosine-protein kinase ABL1 (Homo sapiens) (UniProt P00519); assay: Inhibition of ABL (unknown origin) at 1 uM
# [32] = target: Vascular endothelial growth factor receptor 2 (Homo sapiens) (UniProt P35968); assay: Inhibition of VEGFR2 (unknown origin) at 1 uM
# [33] = target: Receptor tyrosine-protein kinase erbB-2 (Homo sapiens) (UniProt P04626); assay: Inhibition of ERBB2 (unknown origin) at 1 uM
# [34] = target: Serine/threonine-protein kinase mTOR (Homo sapiens) (UniProt P42345); assay: Inhibition of mTOR (unknown origin) at 1 uM
# [35] = target: Insulin receptor (Homo sapiens) (UniProt P06213); assay: Inhibition of INSR (unknown origin) at 1 uM
# [36] = target: Serine/threonine-protein kinase B-raf (Homo sapiens) (UniProt P15056); assay: Inhibition of bRAF (unknown origin) at 1 uM
# [37] = target: High affinity nerve growth factor receptor (Homo sapiens) (UniProt P04629); assay: Inhibition of TrkA (unknown origin) at 1 uM
# [38] = target: Proto-oncogene tyrosine-protein kinase receptor Ret (Homo sapiens) (UniProt P07949); assay: Inhibition of RET (unknown origin) at 1 uM
# [39] = target: Proto-oncogene tyrosine-protein kinase Src (Homo sapiens) (UniProt P12931); assay: Inhibition of SRC (unknown origin) at 1 uM
# [40] = system: Human immunodeficiency virus 1; assay: Antiviral activity against HIV1 HTLV-3B infected in human MT4 cells assessed as inhibition of virus proliferation by measuring host cell viability at 25 nM relative to control; type: functional; how it was run: as §3
# CDK9/cyclin T1 [41] = target: T1, CDK9/cyclin T1; assay: Inhibition of CDK9/CycT1 (unknown origin); type: protein-complex assay
# T1 sequence (O60563 whole entry): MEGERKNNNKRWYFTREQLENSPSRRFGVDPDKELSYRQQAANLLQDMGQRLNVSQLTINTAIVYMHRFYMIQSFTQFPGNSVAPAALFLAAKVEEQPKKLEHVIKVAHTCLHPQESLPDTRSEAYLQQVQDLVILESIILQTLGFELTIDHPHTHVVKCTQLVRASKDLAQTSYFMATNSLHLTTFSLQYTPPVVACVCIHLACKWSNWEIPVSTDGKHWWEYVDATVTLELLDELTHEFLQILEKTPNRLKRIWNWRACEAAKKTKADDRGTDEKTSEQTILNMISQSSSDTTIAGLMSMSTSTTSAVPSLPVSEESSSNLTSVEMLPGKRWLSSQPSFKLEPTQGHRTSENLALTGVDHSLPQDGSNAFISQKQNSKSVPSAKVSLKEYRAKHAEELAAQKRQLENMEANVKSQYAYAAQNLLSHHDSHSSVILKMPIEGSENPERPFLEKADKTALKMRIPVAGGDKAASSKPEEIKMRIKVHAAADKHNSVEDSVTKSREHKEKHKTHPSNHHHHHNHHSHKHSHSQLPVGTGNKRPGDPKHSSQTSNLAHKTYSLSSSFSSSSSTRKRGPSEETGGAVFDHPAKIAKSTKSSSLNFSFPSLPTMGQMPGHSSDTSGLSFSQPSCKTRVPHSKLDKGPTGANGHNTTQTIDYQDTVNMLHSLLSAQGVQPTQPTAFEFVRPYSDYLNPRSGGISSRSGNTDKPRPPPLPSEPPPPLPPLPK
# T1 sequence (P50750 whole entry): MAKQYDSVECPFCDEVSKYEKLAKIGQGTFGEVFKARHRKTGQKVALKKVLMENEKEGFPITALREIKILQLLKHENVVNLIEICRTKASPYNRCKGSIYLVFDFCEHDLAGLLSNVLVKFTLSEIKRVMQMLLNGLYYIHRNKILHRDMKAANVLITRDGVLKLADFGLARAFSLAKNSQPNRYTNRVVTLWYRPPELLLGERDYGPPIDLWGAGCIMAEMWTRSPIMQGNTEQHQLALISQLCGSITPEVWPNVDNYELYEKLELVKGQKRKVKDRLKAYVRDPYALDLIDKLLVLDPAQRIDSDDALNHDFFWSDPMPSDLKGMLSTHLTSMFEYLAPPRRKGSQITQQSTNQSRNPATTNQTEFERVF
# Chain of Serine/threonine-protein kinase PAK 1 (Homo sapiens) (Q13153 whole entry): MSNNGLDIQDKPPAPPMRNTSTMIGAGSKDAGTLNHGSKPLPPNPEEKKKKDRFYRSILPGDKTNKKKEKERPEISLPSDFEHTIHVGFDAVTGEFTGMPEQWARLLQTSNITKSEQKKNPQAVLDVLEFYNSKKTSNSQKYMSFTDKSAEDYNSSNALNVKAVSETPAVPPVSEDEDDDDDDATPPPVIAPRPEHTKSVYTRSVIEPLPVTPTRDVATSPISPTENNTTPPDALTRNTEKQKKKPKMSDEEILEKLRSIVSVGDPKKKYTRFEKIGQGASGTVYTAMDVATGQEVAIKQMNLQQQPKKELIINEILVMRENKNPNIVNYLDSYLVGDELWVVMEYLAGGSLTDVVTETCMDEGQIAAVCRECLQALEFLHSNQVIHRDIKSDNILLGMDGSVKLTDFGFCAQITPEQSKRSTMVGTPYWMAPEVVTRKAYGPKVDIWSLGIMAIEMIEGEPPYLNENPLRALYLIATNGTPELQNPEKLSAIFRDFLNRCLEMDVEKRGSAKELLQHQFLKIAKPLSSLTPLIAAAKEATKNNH
# Chain of Platelet-derived growth factor receptor beta (Homo sapiens) (P09619 whole entry): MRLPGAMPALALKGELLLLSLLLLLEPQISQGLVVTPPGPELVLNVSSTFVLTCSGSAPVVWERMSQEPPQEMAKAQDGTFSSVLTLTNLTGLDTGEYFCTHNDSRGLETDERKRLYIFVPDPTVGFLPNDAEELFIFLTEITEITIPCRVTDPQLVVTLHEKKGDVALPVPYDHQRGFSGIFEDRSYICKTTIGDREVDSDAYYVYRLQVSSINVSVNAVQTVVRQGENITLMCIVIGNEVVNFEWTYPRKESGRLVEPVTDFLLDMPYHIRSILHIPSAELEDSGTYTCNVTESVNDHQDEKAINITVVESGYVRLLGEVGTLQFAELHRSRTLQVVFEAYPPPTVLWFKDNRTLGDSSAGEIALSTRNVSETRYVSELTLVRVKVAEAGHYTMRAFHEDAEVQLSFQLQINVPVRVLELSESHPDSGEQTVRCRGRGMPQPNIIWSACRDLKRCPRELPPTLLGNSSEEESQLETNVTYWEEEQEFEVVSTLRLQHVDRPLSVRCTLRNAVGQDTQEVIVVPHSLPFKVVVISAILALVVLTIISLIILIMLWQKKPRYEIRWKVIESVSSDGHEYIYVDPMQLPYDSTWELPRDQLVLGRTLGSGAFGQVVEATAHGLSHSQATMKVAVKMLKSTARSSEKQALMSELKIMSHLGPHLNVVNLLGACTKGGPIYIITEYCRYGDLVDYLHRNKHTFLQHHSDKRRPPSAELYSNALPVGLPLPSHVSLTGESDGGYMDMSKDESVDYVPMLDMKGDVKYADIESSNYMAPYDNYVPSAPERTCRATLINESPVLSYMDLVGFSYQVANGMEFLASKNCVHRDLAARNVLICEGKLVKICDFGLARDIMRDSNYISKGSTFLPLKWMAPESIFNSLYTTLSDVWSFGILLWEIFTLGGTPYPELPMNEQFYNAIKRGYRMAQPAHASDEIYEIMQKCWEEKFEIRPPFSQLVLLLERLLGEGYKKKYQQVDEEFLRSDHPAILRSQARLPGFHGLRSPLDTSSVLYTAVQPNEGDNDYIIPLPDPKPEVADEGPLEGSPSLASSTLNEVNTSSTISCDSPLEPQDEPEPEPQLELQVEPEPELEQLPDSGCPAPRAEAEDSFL
# Chain of Tyrosine-protein kinase JAK3 (Homo sapiens) (P52333 whole entry): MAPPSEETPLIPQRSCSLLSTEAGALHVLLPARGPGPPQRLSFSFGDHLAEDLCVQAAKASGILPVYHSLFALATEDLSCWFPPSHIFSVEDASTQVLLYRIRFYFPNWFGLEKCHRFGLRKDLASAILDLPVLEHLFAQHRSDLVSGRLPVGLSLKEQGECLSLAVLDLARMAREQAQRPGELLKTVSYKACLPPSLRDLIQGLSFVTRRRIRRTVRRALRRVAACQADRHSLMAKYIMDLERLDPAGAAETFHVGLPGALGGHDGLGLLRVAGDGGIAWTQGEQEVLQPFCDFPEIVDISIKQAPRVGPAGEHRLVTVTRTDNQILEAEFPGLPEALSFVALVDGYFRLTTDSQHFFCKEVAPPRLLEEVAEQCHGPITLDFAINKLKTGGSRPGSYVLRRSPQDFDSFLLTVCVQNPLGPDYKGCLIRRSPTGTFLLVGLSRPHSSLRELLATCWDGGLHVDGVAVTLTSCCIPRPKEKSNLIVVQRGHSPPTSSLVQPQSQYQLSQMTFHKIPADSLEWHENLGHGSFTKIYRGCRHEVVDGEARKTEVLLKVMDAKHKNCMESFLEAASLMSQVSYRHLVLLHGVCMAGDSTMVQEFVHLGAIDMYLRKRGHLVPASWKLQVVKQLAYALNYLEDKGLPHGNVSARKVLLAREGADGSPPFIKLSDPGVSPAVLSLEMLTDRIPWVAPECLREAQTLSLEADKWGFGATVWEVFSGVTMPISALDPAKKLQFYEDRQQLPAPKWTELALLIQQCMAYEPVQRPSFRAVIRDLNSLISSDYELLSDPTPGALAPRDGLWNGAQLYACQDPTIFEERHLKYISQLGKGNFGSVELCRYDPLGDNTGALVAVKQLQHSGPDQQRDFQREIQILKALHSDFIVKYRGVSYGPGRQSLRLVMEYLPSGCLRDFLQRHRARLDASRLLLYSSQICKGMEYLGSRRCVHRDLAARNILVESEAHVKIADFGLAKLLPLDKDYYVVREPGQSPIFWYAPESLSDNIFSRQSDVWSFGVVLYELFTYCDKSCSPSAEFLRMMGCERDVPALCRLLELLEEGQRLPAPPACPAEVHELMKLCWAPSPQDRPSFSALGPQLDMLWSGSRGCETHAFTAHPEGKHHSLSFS
# Chain of Proto-oncogene tyrosine-protein kinase Src (Homo sapiens) (P12931 2-536 limits assumed): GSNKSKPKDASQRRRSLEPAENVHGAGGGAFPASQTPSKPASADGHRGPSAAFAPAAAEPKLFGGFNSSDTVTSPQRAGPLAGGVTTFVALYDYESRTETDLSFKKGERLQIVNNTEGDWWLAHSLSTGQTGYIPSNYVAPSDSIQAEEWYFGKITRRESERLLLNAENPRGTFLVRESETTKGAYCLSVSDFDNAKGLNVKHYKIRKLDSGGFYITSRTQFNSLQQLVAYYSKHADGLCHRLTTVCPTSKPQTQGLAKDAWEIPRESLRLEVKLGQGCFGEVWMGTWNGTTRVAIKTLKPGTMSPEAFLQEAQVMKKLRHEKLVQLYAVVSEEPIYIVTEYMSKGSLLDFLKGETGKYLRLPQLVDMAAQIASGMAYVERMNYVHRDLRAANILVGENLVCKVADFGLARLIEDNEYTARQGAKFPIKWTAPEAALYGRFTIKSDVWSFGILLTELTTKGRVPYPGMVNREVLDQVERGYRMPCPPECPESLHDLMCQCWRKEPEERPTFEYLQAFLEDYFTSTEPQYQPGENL
# Chain of RAC-alpha serine/threonine-protein kinase (Homo sapiens) (P31749 whole entry): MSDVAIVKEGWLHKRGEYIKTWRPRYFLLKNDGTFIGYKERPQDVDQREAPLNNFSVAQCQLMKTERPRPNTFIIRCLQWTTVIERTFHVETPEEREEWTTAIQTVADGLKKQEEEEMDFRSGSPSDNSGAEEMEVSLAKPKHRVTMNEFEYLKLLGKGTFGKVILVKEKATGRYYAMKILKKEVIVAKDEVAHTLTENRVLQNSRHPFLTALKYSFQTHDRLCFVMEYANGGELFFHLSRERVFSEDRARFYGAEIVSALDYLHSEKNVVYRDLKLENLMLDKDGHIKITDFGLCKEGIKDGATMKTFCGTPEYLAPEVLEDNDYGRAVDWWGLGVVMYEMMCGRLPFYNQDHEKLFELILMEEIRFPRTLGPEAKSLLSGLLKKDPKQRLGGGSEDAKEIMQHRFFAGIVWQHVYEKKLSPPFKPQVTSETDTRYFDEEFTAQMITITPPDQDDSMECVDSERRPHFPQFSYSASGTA
compound,measurement,setting,value
COc1ccccc1-c1cc(Nc2cccc(S(N)(=O)=O)c2)ncn1,IC50,CDK9/cyclin T1 [1],52 nM
CCOP(=O)(CC)Cc1cccc(Nc2cc(-c3cccc(N)c3)ncn2)c1 (stereo not drawn),IC50,CDK9/cyclin T1 [2],327 nM
same,inhibition,[3],96%
same,inhibition,[4],22%
same,inhibition,[5],18%
CCCP(=O)(O)Cc1cccc(Nc2cc(-c3ccccc3OCc3ccccc3)ncn2)c1,IC50,CDK9/cyclin T1 [2],142 nM
same,"viability at 168 h, 2.5 µM",[6],141%
same,Host cell viability relative to infected untreated cells,[7],141%
same,residual activity,[8],18%
same,"viability at 168 h, 1.25 µM",[9],158%
CCCP(=O)(Cc1cccc(Nc2cc(-c3ccccc3OC)ncn2)c1)OCC (stereo not drawn),inhibition,[10],0%
same,IC50,CDK9/cyclin T1 [2],296 nM
same,inhibition,[11],7%
same,inhibition,[12],10%
same,inhibition,[13],-1%
same,inhibition,[14],16%
same,inhibition,[15],2%
same,inhibition,[16],6%
same,inhibition,[17],14%
same,inhibition,[18],9%
same,inhibition,[19],7%
same,inhibition,[20],19%
same,inhibition,[21],14%
same,inhibition,[22],1%
same,"viability at 168 h, 2.5 µM",[6],81%
same,inhibition,[23],7%
same,inhibition,[24],-2%
same,inhibition,[25],7%
same,inhibition,[3],95%
same,inhibition,[26],5%
same,inhibition,[4],14%
same,inhibition,[27],6%
same,competitive inhibition (qualitative),[28],Active
same,inhibition,[29],9%
same,Host cell viability relative to infected untreated cells,[7],131%
same,inhibition,[30],-1%
same,inhibition,[31],9%
same,inhibition,[32],6%
same,inhibition,[5],23%
same,inhibition,[33],5%
same,inhibition,[34],9%
same,inhibition,[35],2%
same,inhibition,[36],5%
same,"viability at 168 h, 1.25 µM",[9],66%
same,inhibition,[37],-1%
same,inhibition,[38],16%
same,inhibition,[39],4%
Cc1cn([C@H]2C[C@H](N=[N+]=[N-])[C@@H](CO)O2)c(=O)[nH]c1=O [ZIDOVUDINE],Activity,[40],132%
COc1ccccc1-c1cc(Nc2ccc(C)c(NS(C)(=O)=O)c2)ncn1,IC50,CDK9/cyclin T1 [1],30 nM
CCOP(=O)(CC)Cc1cccc(Nc2cc(-c3ccccc3OC)ncn2)c1 (stereo not drawn),inhibition,[10],9%
same,IC50,CDK9/cyclin T1 [2],197 nM
same,inhibition,[11],21%
same,inhibition,[12],20%
same,inhibition,[13],8%
same,inhibition,[14],28%
same,inhibition,[15],18%
same,inhibition,[16],22%
same,inhibition,[17],12%
same,inhibition,[18],8%
same,inhibition,[19],15%
same,inhibition,[20],25%
same,inhibition,[21],24%
same,inhibition,[22],8%
same,"viability at 168 h, 2.5 µM",[6],94%
same,inhibition,[23],13%
same,inhibition,[24],8%
same,inhibition,[25],14%
same,inhibition,[3],98%
same,inhibition,[26],10%
same,inhibition,[4],24%
same,inhibition,[27],12%
same,competitive inhibition (qualitative),[28],Active
same,inhibition,[29],16%
same,Host cell viability relative to infected untreated cells,[7],105%
same,inhibition,[30],11%
same,inhibition,[31],20%
same,inhibition,[32],11%
same,inhibition,[5],36%
same,inhibition,[33],11%
same,inhibition,[34],3%
same,inhibition,[35],12%
same,inhibition,[36],0%
same,"viability at 168 h, 1.25 µM",[9],94%
same,inhibition,[37],8%
same,inhibition,[38],34%
same,inhibition,[39],18%
COc1ccccc1-c1cc(Nc2cccc(NS(N)(=O)=O)c2)ncn1,IC50,CDK9/cyclin T1 [41],170 nM
Cc1ccc(Nc2cc(-c3cccc(N)c3)ncn2)cc1NS(C)(=O)=O,IC50,CDK9/cyclin T1 [41],129 nM
